Measured values from ChEMBL document CHEMBL3352507, “Preparation and antimalarial activity of a novel class of carbohydrate-derived, fused thiochromans” (Eur J Med Chem, 2014).
pIC50: −log10 of the molar value.

Tested on: Plasmodium falciparum
Test: Antimalarial activity against Plasmodium falciparum 3D7 after 48 hrs by parasite lactate dehydrogenase assay
Type: functional, organism-based
Details: 3D7, 48 h
How it was run: (§1)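 Parasite survival read by parasite lactate dehydrogenase (pLDH) assay. Single-concentration prescreen at […]; compounds with 0–15% survival were taken to dose–response. Ten three-fold serial dilutions in triplicate, incubated 48 h in a gassed airtight box, developed with NBT/PES. IC50 from sigmoidal curve of % survival relative to control against log concentration.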

SMILES | pIC50
CC(C)(C)c1ccc2c(c1)[C@H]1O[C@H](COCc3ccccc3)[C@@H](OCc3ccccc3)[C@H](OCc3ccccc3)[C@H]1CS2 | < 4.00
c1ccc(COC[C@H]2O[C@@H]3c4c(ccc5ccccc45)SC[C@@H]3[C@@H](OCc3ccccc3)[C@@H]2OCc2ccccc2)cc1 | < 4.00
CC(=O)OC[C@H]1O[C@@H]2c3cc(C(C)(C)C)ccc3SC[C@@H]2[C@@H](OC(C)=O)[C@@H]1OC(C)=O | < 4.00
CC(C)(C)c1ccc2c(c1)[C@H]1O[C@H](CO)[C@@H](O)[C@H](O)[C@H]1CS2 | < 4.00
[O-][S@@+]1C[C@@H]2[C@@H](OCc3ccccc3)[C@H](OCc3ccccc3)[C@@H](COCc3ccccc3)O[C@@H]2c2ccccc21 | < 4.00
Cc1cccc2c1[S@@+]([O-])C[C@@H]1[C@@H](OCc3ccccc3)[C@H](OCc3ccccc3)[C@@H](COCc3ccccc3)O[C@H]21 | 5.38

Tested on: not listed separately
Test: Cytotoxicity against human WI38 cells assessed as cell viability at 10 uM after 48 hrs by SRB assay
Type: cell-based, WI-38
Details: read-out: Activity
How it was run: (§2)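 WI-38 fibroblasts (passages 21–50) were seeded at 10 000 cells/well for 24 h, then exposed for 48 h to compound dissolved in DMSO and diluted in medium. Viable cells were fixed with cold 50% trichloroacetic acid and stained with sulforhodamine B. Bound dye was extracted with 10 mM Tris base and read at 540 nm. Viability relative to drug-free cells.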

SMILES | viability at 48 h, 10 µM [%]
Cc1cccc2c1[S@@+]([O-])C[C@@H]1[C@@H](OCc3ccccc3)[C@H](OCc3ccccc3)[C@@H](COCc3ccccc3)O[C@H]21 | 84.7

Tested on: not listed separately
Test: Cytotoxicity against human WI38 cells assessed as cell viability at 100 uM after 48 hrs by SRB assay
Type: cell-based, WI-38
Details: read-out: Activity
How it was run: as §2

SMILES | viability at 48 h, 100 µM [%]
Cc1cccc2c1[S@@+]([O-])C[C@@H]1[C@@H](OCc3ccccc3)[C@H](OCc3ccccc3)[C@@H](COCc3ccccc3)O[C@H]21 | 67.1

Tested on: not listed separately
Test: Cytotoxicity against human WI38 cells after 48 hrs by SRB assay
Type: cell-based
Details: WI-38, 48 h
How it was run: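 WI-38 human fetal lung fibroblasts (passages 21–50) in EMEM with 10% FBS, 2 mM L-glutamine and gentamicin, at 37 °C and 5% CO2. Seeded at 10 000 cells/well, grown 24 h, then given compound in DMSO diluted in medium to 5 concentrations for 48 h. Cells were fixed with cold 50% TCA and stained with SRB, and dye was read at 540 nm. IC50 by non-linear regression against untreated controls.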

SMILES | pIC50
c1ccc(COC[C@H]2O[C@@H]3c4c(ccc5ccccc45)SC[C@@H]3[C@@H](OCc3ccccc3)[C@@H]2OCc2ccccc2)cc1 | < 4.00
[O-][S@@+]1C[C@@H]2[C@@H](OCc3ccccc3)[C@H](OCc3ccccc3)[C@@H](COCc3ccccc3)O[C@@H]2c2ccccc21 | < 4.00
Cc1cccc2c1[S@@+]([O-])C[C@@H]1[C@@H](OCc3ccccc3)[C@H](OCc3ccccc3)[C@@H](COCc3ccccc3)O[C@H]21 | < 4.00

Tested on: not listed separately
Test: Cytotoxicity against human WI38 cells assessed as cell viability at 0.01 uM after 48 hrs by SRB assay
Type: cell-based, WI-38
Details: read-out: Activity
How it was run: as §2

SMILES | viability at 48 h, 0.01 µM [%]
Cc1cccc2c1[S@@+]([O-])C[C@@H]1[C@@H](OCc3ccccc3)[C@H](OCc3ccccc3)[C@@H](COCc3ccccc3)O[C@H]21 | 102

Tested on: Plasmodium falciparum
Test: Antimalarial activity against Plasmodium falciparum FCR3 after 48 hrs by parasite lactate dehydrogenase assay
Type: functional, organism-based
Details: FCR3, 48 h
How it was run: as §1

SMILES | pIC50
CC(C)(C)c1ccc2c(c1)[C@H]1O[C@H](COCc3ccccc3)[C@@H](OCc3ccccc3)[C@H](OCc3ccccc3)[C@H]1CS2 | < 4.00
c1ccc(COC[C@H]2O[C@@H]3c4c(ccc5ccccc45)SC[C@@H]3[C@@H](OCc3ccccc3)[C@@H]2OCc2ccccc2)cc1 | 5.15
CC(=O)OC[C@H]1O[C@@H]2c3cc(C(C)(C)C)ccc3SC[C@@H]2[C@@H](OC(C)=O)[C@@H]1OC(C)=O | < 4.00
CC(C)(C)c1ccc2c(c1)[C@H]1O[C@H](CO)[C@@H](O)[C@H](O)[C@H]1CS2 | < 4.00
[O-][S@@+]1C[C@@H]2[C@@H](OCc3ccccc3)[C@H](OCc3ccccc3)[C@@H](COCc3ccccc3)O[C@@H]2c2ccccc21 | 4.99
Cc1cccc2c1[S@@+]([O-])C[C@@H]1[C@@H](OCc3ccccc3)[C@H](OCc3ccccc3)[C@@H](COCc3ccccc3)O[C@H]21 | 5.56

Tested on: not listed separately
Test: Cytotoxicity against human WI38 cells assessed as cell viability at 0.1 uM after 48 hrs by SRB assay
Type: cell-based, WI-38
Details: read-out: Activity
How it was run: as §2

SMILES | viability at 48 h, 0.1 µM [%]
Cc1cccc2c1[S@@+]([O-])C[C@@H]1[C@@H](OCc3ccccc3)[C@H](OCc3ccccc3)[C@@H](COCc3ccccc3)O[C@H]21 | 99.5

Tested on: not listed separately
Test: Cytotoxicity against human WI38 cells assessed as cell viability at 1 uM after 48 hrs by SRB assay
Type: cell-based, WI-38
Details: read-out: Activity
How it was run: as §2

SMILES | viability at 48 h, 1 µM [%]
Cc1cccc2c1[S@@+]([O-])C[C@@H]1[C@@H](OCc3ccccc3)[C@H](OCc3ccccc3)[C@@H](COCc3ccccc3)O[C@H]21 | 99.2
